Experimental data from PubChem BioAssay AID809 (SRMLSC, 2007).
Active and inactive are the calls of the source.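 The calls were made as follows: active = EC50 for reversing nicotinamide-shortened yeast lifespan at or below a set limit; inactive = EC50 above that limit.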

These compounds were tested on S. cerevisiae DeaD BB579, nicotinamide rescue growth, OD615 48 h (assay: rescue of nicotinamide-suppressed growth of yeast BB579, dose response, yeast lifespan extension project, S. cerevisiae (AID 809)).
Outline: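 Assay system: Saccharomyces cerevisiae DeaD strain BB579, log-phase cells; Medium: CSMM-D glucose restrictive medium; Dosing: compounds from 0.078 to 10 µM final, 0.5% DMSO; Times: 4 h pre-incubation, 48 h exposure at 30 °C; Technique: optical density at 615 nm (absorbance); Evaluation: culture saturation density reflecting mother-cell replicative lifespan.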
Work on `CC(=O)Oc1oc(-c2ccccc2)nc1C=Nc1ccccc1` yielded an EC50 of 5.95 µM.
Work on `COc1cccc(C2CC3C(=O)C=CC2N3Cc2ccccc2)c1` (configuration not stated) yielded an EC50 of 6.1 µM.
`Cc1[nH]n(-c2ccccc2)c(=O)c1N=Nc1nccs1` gave an EC50 of 6 µM.
`CC(=O)Nc1nc(C)c(Oc2ccccc2)c(=O)[nH]1` was tested, and the EC50 was > 10 µM (inactive).
In the case of `O=c1cc(O)c2c(=O)n(-c3ccccc3)c3c(c2o1)CCCCCC3`, the EC50 is reported as > 10 µM (inactive).
In the case of `O=C(Nc1ccc(S(=O)(=O)N2CCc3ccccc3C2)cc1)c1ccccc1`, the EC50 is reported as > 10 µM (inactive).
`Cc1ccccc1Oc1cc(-n2ncc(Cl)c(Cl)c2=O)ncn1` was tested, and the EC50 was > 10 µM (inactive).
For `Cc1ccc(N(C)C(=O)Oc2ccc(C(=O)c3ccc(Cl)cc3)cc2)cc1`, the EC50 was > 10 µM (inactive).
In the case of `Cc1cc(C)c(S(=O)(=O)c2ccccc2)c(OC(=O)c2ccc(Cl)cc2Cl)n1`, the EC50 is reported as 7.48 µM.
For `CCCCN(CCCC)c1ccc(C(=O)c2ccccc2C(=O)O)c(O)c1`, the EC50 was 6.81 µM.
With `CCCCCSc1nc2c(c(=O)[nH]c(=O)n2C)n1C` the EC50 was > 10 µM (inactive).
In the case of `Cc1cc(C)n(-c2ccc(OCC(=O)O)nn2)n1`, the EC50 is reported as > 10 µM (inactive).
For `CC1CC(C)CN(S(=O)(=O)c2cccc(C(=O)N3C(=O)c4cccc(N)c4C3=O)c2)C1` (configuration not stated), the EC50 was 4.71 µM.
With `CSc1ccc(S(=O)(=O)NCc2ccc(Cl)cc2Cl)cc1` the EC50 was > 10 µM (inactive).
In the case of `O=C(c1cnn2c(C(F)F)cc(C3CC3)nc12)N1CCCC1`, the EC50 is reported as > 10 µM (inactive).
Work on `CCCCC1C(=O)CC[C@H]2[C@@H]1CC(=O)[C@@H]2C/C=C\CCCC(=O)O` (some centres not stated) yielded an EC50 of 8.1 µM.
With `O=C(COc1ccc([N+](=O)[O-])cc1)N(Cc1ccccc1)Cc1ccccc1` the EC50 was > 10 µM (inactive).
`CNC(=O)/C(C#N)=C/c1c(F)cccc1Cl` gave an EC50 of 7.85 µM.
With `CC(C)C(OC(=O)CN1C(=O)COc2ccccc21)C(=O)NC1CCCC1` (configuration not stated) the EC50 was > 10 µM (inactive).
For `O=c1cc(-c2c(F)c(F)c(F)c(F)c2F)oc2c(F)c(F)c(F)c(F)c12`, the EC50 was 5.65 µM.
Work on `CCN1C(=O)C(=Cc2ccc(C)s2)C(=O)N(CC)C1=S` yielded an EC50 of 3.74 µM.
In the case of `CCC1CCCCN1S(=O)(=O)c1ccc(S(=O)(=O)N(Cc2cccs2)C2CC2)cc1` (configuration not stated), the EC50 is reported as > 10 µM (inactive).
`COc1ccc2c(=O)c3c(=O)n(Cc4ccco4)c(-c4ccco4)nc3oc2c1` showed an EC50 of 9.69 µM.
`CCn1ncc(/C=N/NC(=O)c2ccc3c(c2)OCO3)c1C` was tested, and the EC50 was > 10 µM (inactive).
`Cc1cc(C)c(NC(=O)/C(=C/c2ccccc2)c2ccccc2)c(C)c1` was tested, and the EC50 was > 10 µM (inactive).
Compound `NC(=S)N/N=C/c1coc2cc(Cl)ccc2c1=O` has an EC50 of 4.87 µM.
`Cc1ccc2[nH]c(=O)c(CN(CCO)Cc3nnnn3CCc3ccccc3)cc2c1` was tested, and the EC50 was > 10 µM (inactive).
`CN(C)/C=C(/C(=O)c1ccc(Cl)cc1Cl)S(=O)(=O)c1ccc(Cl)cc1` was tested, and the EC50 was 5.49 µM.
Work on `CC1Cc2ccccc2N1C(=O)Cn1cnc2ccccc2c1=O` (configuration not stated) yielded an EC50 of 3.18 µM.
In the case of `O=C(CCc1ccccc1)NCCCN1CCOCC1`, the EC50 is reported as > 10 µM (inactive).
In the case of `CCOc1ccc(C2=NNC(c3cccs3)=Nc3ccc(OCC)cc32)cc1`, the EC50 is reported as > 10 µM (inactive).
With `CCCNC(=O)CCC(NS(=O)(=O)c1ccc(C)cc1)C(=O)NCCC` (configuration not stated) the EC50 was > 10 µM (inactive).
In the case of `COc1ccc(/C=N/NC(=O)c2csc(-n3nc(C)cc3C(F)(F)F)n2)cc1`, the EC50 is reported as > 10 µM (inactive).
For `O=C(NC(=S)NNS(=O)(=O)c1ccccc1)c1ccc([N+](=O)[O-])cc1`, the EC50 was > 10 µM (inactive).
In the case of `CC(c1ccccc1)N1CCn2c(nc3cc(NC(=O)c4cccs4)ccc32)C1` (configuration not stated), the EC50 is reported as 7.15 µM.
`CCCCCn1c(=O)c(C(=O)NCc2ccccn2)c(O)c2ccccc21` was tested, and the EC50 was > 10 µM (inactive).
For `COC(=O)c1sc(S(=O)(=O)Nc2ccc(Br)cc2)c(C(=O)OC)c1C`, the EC50 was > 10 µM (inactive).
For `Cc1ccc(N/C(C(Cl)=C(Cl)Cl)=C(/Cl)[N+](=O)[O-])c(C)c1`, the EC50 was 8.68 µM.
In the case of `COc1ccc(N(C)C(=S)Nc2ccc3nc(C)c(C)nc3c2)cc1`, the EC50 is reported as > 10 µM (inactive).
In the case of `CCOc1ccc(N=Cc2c(O)c3ccccc3oc2=O)cc1`, the EC50 is reported as > 10 µM (inactive).
`O=C1ON=C(c2ccccc2)/C1=C/c1ccc(-c2ccccc2[N+](=O)[O-])o1` showed an EC50 of 3.82 µM.
With `CCc1nnc(N2C(=O)c3ccc(Oc4ccc([N+](=O)[O-])cc4)cc3C2=O)s1` the EC50 was > 10 µM (inactive).
In the case of `CCOC(=O)c1c(C)oc2c1c(C(c1cccnc1)N1CCOCC1)c(O)c1ccccc12` (configuration not stated), the EC50 is reported as > 10 µM (inactive).
`Cc1ccc2nc(-c3ccc(NC(=O)CSc4ccccc4)cc3)[nH]c2c1` was tested, and the EC50 was > 10 µM (inactive).
In the case of `COc1c(Br)cc(Br)cc1/C=N/n1c(C)nnc1C`, the EC50 is reported as > 10 µM (inactive).
Work on `CN(C)CC(C(=O)c1ccccc1)c1ccccc1` (configuration not stated) yielded an EC50 of 6.36 µM.
`O=S(=O)(Nc1nc2ccccc2nc1Cl)c1ccc2ccccc2c1` showed an EC50 of 7.25 µM.
In the case of `O=C1c2ccccc2C(=O)N1Cc1nc2ccccc2c(=O)n1-c1ccc(Br)cn1`, the EC50 is reported as 1.67 µM.
`CCn1cc(C(=O)O)c(=O)c2ccc(C)nc21` gave an EC50 of 3.62 µM.
`O=C(O)c1c[nH]c(=S)n1-c1ccc(F)cc1` was tested, and the EC50 was > 10 µM (inactive).
`CC(C)OCCCNS(=O)(=O)c1ccc2ccccc2c1` was tested, and the EC50 was > 10 µM (inactive).
Work on `Cc1cccc(NC(=O)c2c(O)c3cccc4c3n(c2=O)CCC4)n1` yielded an EC50 of 6.87 µM.
Work on `COC(=O)CCS(=O)(=O)c1nc(-c2ccccc2)cc(C(F)(F)F)n1` yielded an EC50 of 1.99 µM.
In the case of `O=c1c2[nH]c3ccccc3c2ncn1Cc1ccco1`, the EC50 is reported as > 10 µM (inactive).
`O=[N+]([O-])c1cc(S(=O)(=O)N2CCCCCC2)ccc1F` gave an EC50 of 5.18 µM.
In the case of `Cc1nn(-c2c(Cl)cc(Cl)cc2Cl)c(=O)c2ccccc12`, the EC50 is reported as 6.34 µM.
`COc1ccc(/C(O)=C/C(=O)C(=O)Nc2c(C)n(C)n(-c3ccccc3)c2=O)cc1` was tested, and the EC50 was 5.85 µM.
Compound `Cc1cc(N=Cc2c(O)ccc3ccccc23)no1` has an EC50 of 5.54 µM.
In the case of `CC1=CS(=O)(=O)CC1Sc1nc2ccccc2[nH]1` (configuration not stated), the EC50 is reported as > 10 µM (inactive).
For `c1cncc(-c2nn[nH]n2)c1`, the EC50 was > 10 µM (inactive).
`CCCCSc1[nH]c(=O)c(C(=O)OCC)cc1C#N` showed an EC50 of 6.45 µM.
In the case of `COc1cccc(/C=C/C(=O)c2c(O)cc(C)oc2=O)c1O`, the EC50 is reported as > 10 µM (inactive).
For `N#Cc1cc(C(=O)c2cc(F)ccc2O)cn(-c2nccs2)c1=O`, the EC50 was > 10 µM (inactive).
Compound `O=C(c1ccccc1)C(CN1CCCC1)c1ccccc1` (configuration not stated) has an EC50 of 9.14 µM.
For `CC1=NN(c2ccc(C(F)(F)F)cn2)C(=O)C1`, the EC50 was > 10 µM (inactive).
In the case of `CCN1C(=O)/C(=C/N(C(C)=O)c2ccccc2)N(c2ccccc2)C1=S`, the EC50 is reported as > 10 µM (inactive).
`CCCn1[nH]cc(SC)c(=O)c1=O` showed an EC50 of 8.67 µM.
In the case of `CC(C)c1ccc(C2=C(O)c3ccccc3C(=O)C2=O)cc1`, the EC50 is reported as > 10 µM (inactive).
For `Fc1cccc2sc(Nc3nnc(-c4ccccc4)o3)nc12`, the EC50 was 3.02 µM.
For `CN1OC(c2ccccc2)=C(CO)C1c1ccccc1` (configuration not stated), the EC50 was > 10 µM (inactive).
For `CCc1oc2ccccc2c1C(=O)CCN1CCCCC1`, the EC50 was 8.21 µM.
With `CCn1ccc(C(=O)Nc2ccc(S(=O)(=O)Nc3ccccc3OC)cc2)n1` the EC50 was > 10 µM (inactive).
With `O=C1Nc2ccccc2C12OCC1(CO2)COC2(OC1)C(=O)Nc1ccccc12` (configuration not stated) the EC50 was > 10 µM (inactive).
In the case of `CCSc1ccccc1C(=O)n1nnc2ccccc21`, the EC50 is reported as 7.79 µM.
Compound `O=C(Nc1cccc(Cl)c1)c1ccc2c(=O)n3c(nc2c1)CCCCC3` has an EC50 of 6.59 µM.
`Cc1cc(C=C2C(=O)N(C)C(=S)N(C)C2=O)c(C)n1-c1cccnc1` was tested, and the EC50 was > 10 µM (inactive).
`CCCCn1c(NS(=O)(=O)c2ccc(C)cc2)c(C(=O)OCC)c2nc3ccccc3nc21` was tested, and the EC50 was > 10 µM (inactive).
